Assay results from different studies.
Compare with care: the assays were run in different laboratories.
TYK2 JH2: Non-receptor tyrosine-protein kinase TYK2, JH2 (TYK2, Homo sapiens, UniProt P29597)
TYK2: Non-receptor tyrosine-protein kinase TYK2 (TYK2, Homo sapiens, UniProt P29597)

Cc1nn(C)cc1-c1nc2c(N3CCN(Cc4ccc(Cl)cc4)CC3)c(Cl)cnc2[nH]1  remaining binding (TYK2 JH2; binding, competition with immobilised ligand; 1 µM): 100%
Cn1cncc1[C@@](O)(COc1ccc(C#N)cc1-c1ccc(OC(F)(F)F)cc1)c1ccc(C#N)cc1  remaining binding (TYK2 JH2; cell-free assay, competition with immobilised ligand; 1 µM): 100%
Cn1cc(-c2cccc(N3CCc4c(sc5c4CC(C)(C)C5)C3=O)c2CO)cc(Nc2ccncn2)c1=O  inhibition (TYK2; enzyme activity, inhibitor; 1 µM): 3%
CC(C)(C)c1cc(C=C(C#N)C#N)cc(Br)c1O  remaining activity (TYK2; enzyme activity, inhibitor; 0.5 µM): 61.3%
COc1ncccc1-c1cnn2ccc(N3CCN(C(=O)OC(C)C)CC3)nc12  remaining binding (TYK2; binding, competition with immobilised ligand; 1 µM): 76%
N#CC1(c2ccccn2)CCN(Cc2cc(C(=O)O)c(=O)n3ccccc23)CC1  remaining binding (TYK2 JH2; cell-free assay, competition with immobilised ligand; 1 µM): 93%
Nc1ncc(-c2nc(N3CCOCC3)nc(N3CCOCC3)n2)c(C(F)F)n1  remaining binding (TYK2 JH2; binding, competition with immobilised ligand; 10 µM): 15%
O=c1[nH]c2ccccc2n1C1CCN(Cc2ccc(-c3[nH]c4cc5ncnc5cc4nc3-c3ccccc3)cc2)CC1  remaining signal (TYK2; cell-free assay; 0.5 µM): 101%
Cn1cc(-c2cc(F)cc(N3CCn4c(cc5c4CCCC5)C3=O)c2CO)cc(Nc2ccc(N3CCN(C4COC4)CC3)cn2)c1=O  inhibition (TYK2; enzyme activity, inhibitor; 0.1 µM): 1%
